Assay results reported in ChEMBL document CHEMBL2086351, “Α-aryl-N-alkyl nitrones, as potential agents for stroke treatment: synthesis, theoretical calculations, antioxidant, anti-inflammatory, neuroprotective, and brain-blood barrier permeability properties” (J Med Chem, 2012).

Key:
[1] = target: Lipoxygenase (Glycine max) (UniProt Q39829); assay: Inhibition of soybean lipoxygenase assessed as conversion of sodium linoleate to 13-hydroperoxylinoleic acid at 0.1 mM by competitive inhibition assay
Summary of the method: (§1)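 Tested in vitro at 0.1 mM. The hydroxyl radical line measures competition with DMSO for hydroxyl radicals. Superoxide was generated at pH 7.4 and read as nitroblue tetrazolium reduction to formazan at 560 nm. LOX inhibition was measured by UV absorbance enzyme assay with plant lipoxygenase.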

Mus musculus = assay: Neuroprotective activity in NMRI mouse assessed as protection against tert-butyl hydroperoxide-mediated lethality at 150 mg/kg, ip administered 30 mins before t-BHP challenge measured after 1 to 24 hrs; type: functional; conditions: route intraperitoneal
[2] = Neuroprotective activity in Sprague-Dawley rat primary cortical neurons assessed as reversal of oxygen-glucose deprivation-induced neuronal damage at 100 uM by treated 4 hrs after OGD challenge measured after 24 hrs MTT assay relative to control; type: functional, cell-based; conditions: Cerebral cortex neuron
Summary of the method: (§2)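 Primary cerebral cortex neurons, cultured 6–8 days, underwent 4 h oxygen–glucose deprivation. Compounds (0.1 μM–10 mM range) were added at the start of a 24 h reperfusion. Viability was read by MTT with untreated control as 100%. Neuroprotection = % recovery from the reperfusion-only value (0%) to control (100%). Three to five independent experiments; mean ± SEM.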

[3] = system: Radical scavenging activity; assay: Antioxidant activity assessed as DPPH radical scavenging activity at 0.5 mM after 2 hrs by spectrophotometric analysis; type: functional
Summary of the method: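 DPPH radical test, measuring initial absorbance and absorbance after reaction spectrophotometrically.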

[4] = Antioxidant activity against AAPH-induced lipid peroxidation assessed as induction time of inhibition at 0.1 mM; type: functional
[5] = Permeability of the compound at pH 7.4 by PAMPA; type: ADME; conditions: read-out: permeability
Summary of the method: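 PAMPA-BBB method of Di et al. (passive blood–brain barrier permeation). Effective permeability is reported as Pe in 10−6 cm s−1.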

[6] = Antioxidant activity assessed as Fe3+/ascorbic acid-induced hydroxyl radical scavenging activity at 0.1 mM after 30 mins; type: functional; summary of the method: as §1
[7] = Neuroprotective activity in Sprague-Dawley rat primary cortical neurons assessed as reversal of oxygen-glucose deprivation-induced neuronal damage at 250 uM by treated 4 hrs after OGD challenge measured after 24 hrs by LDH release assay relative to control; type: functional, Cerebral cortex neuron
Summary of the method: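 Primary cortical neurons, cultured 6–8 days, underwent 4 h oxygen–glucose deprivation followed by 24 h reperfusion. Compounds (1–250 μM) were added at reperfusion. Necrotic death was read as LDH release, normalized to untreated reperfusion cells as 100%. Four independent experiments; mean ± SEM; one-way ANOVA with Holm–Sidak post test.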

[8] = Neuroprotective activity in Sprague-Dawley rat primary cortical neurons assessed as reversal of oxygen-glucose deprivation-induced neuronal damage at 250 uM by treated 4 hrs after OGD challenge measured after 24 hrs MTT assay relative to control; type: functional, cell-based; conditions: Cerebral cortex neuron; summary of the method: as §2
[9] = Neuroprotective activity in Sprague-Dawley rat primary cortical neurons assessed as reversal of oxygen-glucose deprivation-induced neuronal damage at 1 uM by treated 4 hrs after OGD challenge measured after 24 hrs MTT assay relative to control; type: functional, cell-based; conditions: Cerebral cortex neuron; summary of the method: as §2
[10] = Antioxidant activity assessed as superoxide anion radical scavenging activity at 0.1 mM after 10 mins by tetrazolium dye assay; type: functional; summary of the method: as §1

SMILES: CC(C)(C)/[N+]([O-])=C/c1cccc(C(F)(F)F)c1
- inhibition [1]: 65%
- Activity (Mus musculus): 12%
- Activity [2]: 101%
- Activity [3]: 0.9%
- TIME [4]: 0 h
- Papp [5]: 27 ×10⁻⁶ cm/s
- Activity [6]: 60%
- Activity [7]: 70.08%
- Activity [8]: 81.2%
- Activity [9]: 71.2%
- Activity [10]: 29%
